Results reported in ChEMBL document CHEMBL3272200, “Synthsis and antitumor properties of bis(quinaldine) derivatives” (J Med Chem, 1977).

Assays:
[1] = system: Calf thymus DNA; assay: Binding affinity to calf thymus DNA assessed as inhibition of DNA-dependent Escherichia coli RNA polymerase activity by measuring [14C]ATP incorporation at 0.1 mM by liquid scintillation spectrometer analysis; format: nucleic-acid assay; settings: Bos taurus
Summary of the method: (§1)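 0.125 mL mix: Tris-HCl pH 8.0 5 μmol, MgCl2 1.25 μmol, β-mercaptoethanol 1.25 μmol, CTP/UTP/GTP 0.019 μmol each, [8-14C]ATP 0.019 μmol, calf thymus DNA 3.65 μg. Compound in 5 μL MeOH (MeOH-only controls) added before the E. coli enzyme. Incubated 10 min at 37. Acid-insoluble label collected by filter-disk method and scintillation counted. Triplicates.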

[2] = system: Calf thymus DNA; assay: Binding affinity to calf thymus DNA assessed as inhibition of DNA-dependent Escherichia coli RNA polymerase activity by measuring [14C]ATP incorporation at 50 uM by liquid scintillation spectrometer analysis; format: nucleic-acid assay; settings: Bos taurus; summary of the method: as §1
[3] = system: Calf thymus DNA; assay: Binding affinity to calf thymus DNA assessed as change in melting temperature at 10 uM by spectrophotometer analysis; format: nucleic-acid assay; settings: Bos taurus
Summary of the method: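 Drug at 1×10^-5 M with 15 μg/mL calf thymus DNA in 5 mM phosphate buffer, pH 7.4. Absorbance followed at 260 nm while temperature rose at 1.0 °C/min to give the melting temperature.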

[4] = system: Calf thymus DNA; assay: Binding affinity to calf thymus DNA assessed as inhibition of DNA-dependent Escherichia coli RNA polymerase activity by measuring [14C]ATP incorporation at 2.5 uM by liquid scintillation spectrometer analysis; format: nucleic-acid assay; settings: Bos taurus; summary of the method: as §1
[5] = system: Calf thymus DNA; assay: Binding affinity to calf thymus DNA assessed as inhibition of DNA-dependent Escherichia coli RNA polymerase activity by measuring [14C]ATP incorporation at 5 uM by liquid scintillation spectrometer analysis; format: nucleic-acid assay; settings: Bos taurus; summary of the method: as §1
[6] = system: Calf thymus DNA; assay: Binding affinity to calf thymus DNA assessed as inhibition of DNA-dependent Escherichia coli RNA polymerase activity by measuring [14C]ATP incorporation at 7.5 uM by liquid scintillation spectrometer analysis; format: nucleic-acid assay; settings: Bos taurus; summary of the method: as §1
[7] = system: Calf thymus DNA; assay: Binding affinity to calf thymus DNA assessed as inhibition of DNA-dependent Escherichia coli RNA polymerase activity by measuring [14C]ATP incorporation by liquid scintillation spectrometer analysis; format: nucleic-acid assay; settings: for inhibition: Bos taurus; for IC50: read-out: I50; summary of the method: as §1
[8] = system: Calf thymus DNA; assay: Binding affinity to calf thymus DNA assessed as inhibition of DNA-dependent Escherichia coli RNA polymerase activity by measuring [14C]ATP incorporation at 10 uM by liquid scintillation spectrometer analysis; format: nucleic-acid assay; settings: Bos taurus; summary of the method: as §1
[9] = Retardation factor of the compound using n-BuOH-AcOH-H2O at ratio of 3:1:2 as solvent system by silica gel based chromatography; format: physicochemical
[10] = system: P388; assay: Antitumor activity against mouse P388 cells assessed as mean animal survival time at 25 mg/kg administered qd for 1 to 9 days relative to control; format: functional
Summary of the method: (§2)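 P-388 leukemia survival test. The value is T/C: mean or median survival time of treated animals divided by that of control animals, expressed as a percentage. A compound counts as active if it gives reproducible T/C values of 125% or more.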

[11] = system: P388; assay: Antitumor activity against mouse P388 cells assessed as mean animal survival time at 6.25 mg/kg administered qd for 1 to 9 days relative to control; format: functional; summary of the method: as §2
[12] = system: P388; assay: Antitumor activity against mouse P388 cells assessed as mean animal survival time at 12.5 mg/kg administered qd for 1 to 9 days relative to control; format: functional; summary of the method: as §2
[13] = system: P388; assay: Antitumor activity against mouse P388 cells assessed as mean animal survival time at 400 mg/kg administered qd for 1 to 9 days relative to control; format: functional; summary of the method: as §2
[14] = system: P388; assay: Antitumor activity against mouse P388 cells assessed as mean animal survival time at 100 mg/kg administered qd for 1 to 9 days relative to control; format: functional; summary of the method: as §2

Structure (SMILES): Cc1cc(NCCCCNCCCNc2cc(C)nc3cc(N)ccc23)c2ccc(N)cc2n1
- inhibition [1]: 92%
- inhibition [2]: 94%
- ΔTm [3]: 19.5 °C
- inhibition [4]: 0%
- inhibition [5]: 17%
- inhibition [6]: 38%
- inhibition [7]: Dose-dependent effect
- inhibition [8]: 95%

Structure (SMILES): Cc1cc(NCCCNCCCNc2cc(C)nc3cc(N)ccc23)c2ccc(N)cc2n1.Cl
- IC50 [7]: 6 µM
- Rf [9]: 0.57

Structure (SMILES): CC(=O)O.Cc1cc(NCCCCNCCCNc2cc(C)nc3cc(N)ccc23)c2ccc(N)cc2n1
- T/C [10]: 165%

Structure (SMILES): Cc1cc(NCCCCCCCCNc2cc(C)nc3cc(N)ccc23)c2ccc(N)cc2n1.Cl
- IC50 [7]: 6 µM
- Rf [9]: 0.7

Structure (SMILES): CC(=O)O.Cc1cc(NCCCCCCCNc2cc(C)nc3cc(N)ccc23)c2ccc(N)cc2n1
- T/C [11]: 196%

Structure (SMILES): CC(=O)O.Cc1cc(NCCCNCCCNc2cc(C)nc3cc(N)ccc23)c2ccc(N)cc2n1
- T/C [12]: 150%

Structure (SMILES): Cc1cc(NCCCCNCCCNc2cc(C)nc3cc([N+](=O)[O-])ccc23)c2ccc([N+](=O)[O-])cc2n1.Cl
- T/C [12]: 150%
- Rf [9]: 0.73

Structure (SMILES): Cc1cc(NCCCCCCNc2cc(C)nc3ccc(N)cc23)c2cc(N)ccc2n1.Cl
- ΔTm [3]: 18 °C
- T/C [13]: 254%

Structure (SMILES): Cc1cc(NCCCCCCCNc2cc(C)nc3cc(N)ccc23)c2ccc(N)cc2n1.Cl
- IC50 [7]: 6 µM
- Rf [9]: 0.63

Structure (SMILES): Cc1cc(NCCCCCCNc2cc(C)nc3cc(N)ccc23)c2ccc(N)cc2n1.Cl
- IC50 [7]: 6 µM
- Rf [9]: 0.6

Structure (SMILES): CC(=O)O.Cc1cc(NCCCCCCCCNc2cc(C)nc3cc(N)ccc23)c2ccc(N)cc2n1
- T/C [11]: 134%

Structure (SMILES): Cc1cc(NCCCCCCNc2cc(C)nc3cc(N)ccc23)c2ccc(N)cc2n1
- inhibition [1]: 97%
- inhibition [2]: 93%
- ΔTm [3]: 19 °C
- inhibition [4]: 0%
- inhibition [5]: 29%
- inhibition [6]: 50%
- inhibition [7]: Dose-dependent effect
- inhibition [8]: 91%

Structure (SMILES): Cc1cc(NCCCNCCCNc2cc(C)nc3cc([N+](=O)[O-])ccc23)c2ccc([N+](=O)[O-])cc2n1.Cl
- T/C [10]: 150%
- Rf [9]: 0.69

Structure (SMILES): Cc1cc(NCCCCCCCCNc2cc(C)nc3cc(N)ccc23)c2ccc(N)cc2n1
- inhibition [1]: 97%
- inhibition [2]: 95%
- ΔTm [3]: 18.5 °C
- inhibition [4]: 0%
- inhibition [5]: 38%
- inhibition [6]: 91%
- inhibition [7]: Dose-dependent effect
- inhibition [8]: 95%

Structure (SMILES): CC(=O)O.Cc1cc(NCCCCCCNc2cc(C)nc3cc(N)ccc23)c2ccc(N)cc2n1
- T/C [10]: 158%

Structure (SMILES): Cc1cc(NCCCCCCCNc2cc(C)nc3cc(N)ccc23)c2ccc(N)cc2n1
- inhibition [1]: 98%
- inhibition [2]: 98%
- ΔTm [3]: 17 °C
- inhibition [4]: 0%
- inhibition [5]: 0%
- inhibition [6]: 24%
- inhibition [7]: Dose-dependent effect
- inhibition [8]: 63%

Structure (SMILES): Cc1cc(NCCCNCCCNc2cc(C)nc3cc(N)ccc23)c2ccc(N)cc2n1
- inhibition [1]: 94%
- inhibition [2]: 98%
- ΔTm [3]: 22.5 °C
- inhibition [4]: 0%
- inhibition [5]: 9%
- inhibition [6]: 31%
- inhibition [7]: Dose-dependent effect
- inhibition [8]: 96%

Structure (SMILES): Cc1cc(NCCCCCCCNc2cc(C)nc3cc([N+](=O)[O-])ccc23)c2ccc([N+](=O)[O-])cc2n1.Cl
- T/C [12]: 149%
- Rf [9]: 0.79

Structure (SMILES): Cc1cc(NCCCCCCNc2cc(C)nc3cc([N+](=O)[O-])ccc23)c2ccc([N+](=O)[O-])cc2n1.Cl
- Rf [9]: 0.77
- T/C [14]: 99%

Structure (SMILES): Cc1cc(NCCCCNCCCNc2cc(C)nc3cc(N)ccc23)c2ccc(N)cc2n1.Cl
- IC50 [7]: 6 µM
- Rf [9]: 0.5

Structure (SMILES): Cc1cc(NCCCCCCCCNc2cc(C)nc3cc([N+](=O)[O-])ccc23)c2ccc([N+](=O)[O-])cc2n1.Cl
- T/C [12]: 110%
- Rf [9]: 0.8
